Most compounds without a hit are left out; they make up all but 4.4% or so of the library.
HTR2A ag – agonists of mouse serotonin 5-HT2A receptor (HTR2A) | P35363 | CHO-K1 mHTR2A beta-arrestin complementation, luminescence; percent of 30 µM serotonin response | activation, % at 7.6 µM | 360,000 tested, 0.66% active;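 active = activation above a run cutoff, the mean activation of all tested compounds plus 3 SD, cut at about 14% in these data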;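 note: 0% = plate median of compound wells and 100% = 30 µM serotonin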
Target sequence (P35363 whole entry, looked up): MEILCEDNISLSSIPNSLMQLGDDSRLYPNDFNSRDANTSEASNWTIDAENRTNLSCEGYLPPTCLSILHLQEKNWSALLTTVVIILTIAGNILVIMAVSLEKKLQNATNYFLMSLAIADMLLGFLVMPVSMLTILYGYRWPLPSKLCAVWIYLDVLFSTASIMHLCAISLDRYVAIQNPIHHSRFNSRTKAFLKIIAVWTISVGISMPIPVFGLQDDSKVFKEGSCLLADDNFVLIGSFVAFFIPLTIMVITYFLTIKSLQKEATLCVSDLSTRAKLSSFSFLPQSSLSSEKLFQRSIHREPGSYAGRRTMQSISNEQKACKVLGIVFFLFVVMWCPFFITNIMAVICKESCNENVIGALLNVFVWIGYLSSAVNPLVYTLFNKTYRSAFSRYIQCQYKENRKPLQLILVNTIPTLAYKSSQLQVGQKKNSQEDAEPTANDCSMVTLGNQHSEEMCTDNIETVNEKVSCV
Tb MetRS inh – blocks T. brucei methionyl-tRNA synthetase activity. purified T. brucei MetRS, ATP depletion, Kinase-Glo luminescence. inhibition, % at 11.9 µM. 360,000 tested, 0.4% active;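 active = inhibition above a per-plate cutoff of the control wells' mean inhibition plus 3 SD, cut at about 5.5% in these data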;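 note: 0% = DMSO wells median and 100% = median of wells with control inhibitor compound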
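Dosing: 11.9 µM compound single dose, 0.9% DMSO; Assay system: purified T. brucei MetRS enzyme; Measured by: Kinase-Glo luciferase luminescence reporting remaining unconsumed ATP; Schedule: 15 min plus 2 h at 25 °C.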
AI-2 QS mod – modulates the Vibrio harveyi AI-2 quorum sensing system; Vibrio harveyi JMH597 AI-2 luminescence/OD600 ratio, 9 h; stronger effect = lower value; strain lacks LuxN and CqsS sensors; 0 = neutral-control median; activity change, % at 7.5 µM; 300,000 tested, 0.4% active; AID 2094; in the data active = activity change below about -75%, passing the limit was not always enough;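 note: luminescence divided by OD600 gain over 9 h not by final OD600 alone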
bovine MsrA act – activates bovine MsrA enzyme | 360,000 tested, 0.3% active | purified bovine MsrA, absorbance read-out | activation, % at 10.6 µM; in the data active = activation above about 7.5%;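 note: 0% = vehicle and 100% = reference activator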
AHR act – activators of human aryl hydrocarbon receptor | P35869 | AID 2796 | activation, % at 5 µM | AHR-responsive luciferase reporter cells, luminescence | 320,000 tested, 2.5% active; in the data active = activation above about 47%;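 note: 0% = vehicle wells and 100% = reference agonist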
MsrA inh – bovine MsrA inhibition; purified bovine MsrA, absorbance read-out; inhibition, % at 15.5 µM; 360,000 tested, 0.75% active;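 note: 0% = vehicle wells with enzyme and 100% = reference inhibitor wells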
MsrA conf – bovine MsrA inhibition, confirmed | 2,300 tested, 41% active | purified bovine MsrA, absorbance read-out | AID 651822 | shares compounds with MsrA inh | inhibition, % at 15.5 µM;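 note: coupled to thioredoxin reductase with NADPH and selenocystamine and DMSO as substrate; 0% = vehicle only and 100% = full effect of reference inhibitor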
An asterisk follows results filed as active; x = no result shown. Cut-off read from the data, not from the text of the source, unless noted: active = inhibition above about 4.5%; inactive = the rest.

SMILES | HTR2A ag | Tb MetRS inh | AI-2 QS mod | bovine MsrA act | AHR act | MsrA inh | MsrA conf
COc1ccc(N(C)C(=O)c2cn(CC(C)C)c(=O)c3cc(OC)c(OC)cc23)cc1 | -1.4 | -0.2 | 14.4 | -1.6 | 2.9 | -0.3 | x
COc1cccc(-c2c(C(=O)N/N=C/c3ccco3)nnn2-c2nonc2N)c1 | -1.8 | -0.3 | 7.8 | -6.2 | 3.3 | 4.9* | 1.4
CC(C)(C)C(=O)NC1CCN(CC(=O)Nc2ccc3c(c2)OCO3)CC1 | -1.7 | 0.4 | 6.8 | -3.5 | 0.2 | -1.0 | x
NC(=O)c1cc([N+](=O)[O-])ccc1NCCc1ccccc1 | -2.9 | 1.8 | 12.2 | -3.3 | x | 0.9 | x
CCOC(=O)NC(=O)CSc1nc2ccccc2[nH]1 | 2.2 | -0.4 | 11.4 | -1.1 | 0.5 | 1.1 | x
CCOC(=O)C1=C[C@@H](C(C)(C)C)N(S(=O)(=O)c2ccc(C)cc2)[C@H]1c1ccc(C#N)cc1 | 2.1 | -0.3 | x | -1.2 | x | -1.1 | x
COc1ccc2c(c1)-c1c(sn(-c3ccccc3)c1=S)C(C)(C)N2 | 0.5 | -0.8 | -19.7 | -5.9 | 3.7 | 4.7* | 0.7
Nc1ccc(-c2cnc(-c3ccc(N)cc3)nc2)cc1 | 1.2 | -0.5 | 9.4 | -6.5 | -7.2 | 8.6* | 7.6*
Brc1ccccc1CN1CCN(Cc2c[nH]c3ccccc23)CC1 | x | x | 11.5 | x | 8.1 | 1.7 | x
N#C/C(=C\c1ccc(-c2cccc(C(F)(F)F)c2)o1)C(=O)Nn1cnnc1 | 7.3 | -0.5 | 17.9 | -7.1 | 3.6 | 4.8* | 2.0
NCc1csc(Nc2ccc(C(=O)c3ccccc3)cc2)n1 | 0.8 | -0.1 | x | -2.8 | x | 1.9 | x
N=c1oc2cc(O)ccc2cc1C(=O)Nc1ccc(Cl)cc1 | -5.4 | -0.4 | 16.4 | -2.0 | -2.9 | 0.9 | x
COc1ccccc1/C=C/C=N/NC(=O)Cc1cccn1C | 0.0 | -0.2 | 8.6 | -2.4 | 18.6 | 5.8* | 4.9*
Cn1cccc1C(=O)C(=O)Nc1ccc(Cl)cc1 | 0.7 | -0.7 | 15.0 | -3.3 | -4.0 | 2.2 | x
CCN(CC)c1ccc(-c2nc3cnccc3n2C)cc1 | 0.0 | -0.8 | 4.0 | -6.2 | 9.7 | 5.4* | 3.2
COc1ccc(C2=NS(=O)(=O)N(C)C(C(=O)N3CCCCC3C)=C2)cc1 (centres undefined) | 10.7 | -0.3 | 18.8 | -5.8 | 0.1 | 5.9* | 2.9
CSc1ccccc1NC(=O)CSCc1nc2sc(C)c(C)c2c(=O)[nH]1 | 5.0 | -0.3 | 38.5 | -2.8 | 4.0 | 0.4 | x
O=C(N/N=C/C(Br)=C/c1ccccc1)c1cnccn1 | -3.5 | 0.0 | 5.1 | -5.7 | 2.4 | 6.3* | 4.6*
CSc1ccc(/C=N/NC(=O)c2cccc(O)c2)cc1 | -3.1 | -2.7 | -53.8 | -3.0 | 19.9 | 4.8* | 5.6*
COC(=O)[C@]12C[C@H](CC(=O)NCC3CCCCC3)C(=O)N(CCc3ccc(OC)c(OC)c3)C1=C[C@H](C(C)(C)C)O[C@@H]2C | x | x | x | x | x | -0.4 | x
O=C(c1ccco1)N1CCN(C(=S)Nc2cccc([N+](=O)[O-])c2)CC1 | -0.3 | 3.8 | 35.2 | -1.6 | -4.3 | -0.1 | x
CCOC(=O)C(Oc1ccc2c(-c3ccc(OC)cc3)cc(=O)oc2c1C)c1ccccc1 (centres undefined) | 1.5 | -0.3 | 33.0 | -1.1 | 0.4 | -0.5 | x
O=c1[nH]c(-[n+]2ccccc2)c(/C=N/N=C(\[O-])c2ccccc2)s1 | -0.8 | 0.2 | 11.8 | -7.2 | -0.5 | 5.0* | 5.2*
O=[N+]([O-])c1ccc(N2CCN(S(=O)(=O)c3ccc(Cl)cc3)CC2)cc1NCc1cccnc1 | 1.1 | -1.3 | 23.7 | -9.0 | 3.0 | 1.3 | x
O=C(N/N=C/c1sc(=O)n(-c2ccccc2)c1Cl)c1ccncc1 | 2.5 | -0.5 | 1.4 | -1.4 | 3.6 | 7.5* | 4.8*
CCn1cc(/C=C(\NC(=O)c2ccccc2OC)C(=O)NCCN2CCOCC2)c2ccccc21 | 1.7 | -0.3 | x | -6.6 | x | 4.7* | 3.4
C=CCN=C1NC(c2ccccc2)C(C(=O)OC)=C(C)N1Cc1ccccc1C(F)(F)F (centres undefined) | x | x | x | x | x | -0.5 | x
